Results from ChEMBL document CHEMBL2311487, “Total synthesis of bicyclic depsipeptides spiruchostatins C and D and investigation of their histone deacetylase inhibitory and antiproliferative activities” (Eur J Med Chem, 2013).

Legend:
[1] = molecular target: Histone deacetylase; assay: Inhibition of class 1 HDAC (unknown origin); format: protein assay, Homo sapiens
[2] = Selectivity index, ratio of IC50 for mouse HDAC6 to IC50 for human HDAC1
Outline: (§1)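 FLAG-tagged HDAC1 or HDAC6 was expressed in cells grown 24 h in DMEM, then lysed in Tris/NaCl/EDTA/NP40 buffer. The enzyme was immunoprecipitated with anti-FLAG M2 and eluted with FLAG peptide. It was incubated with Ac-KGLGK(Ac)-MCA (2 mM stock) and 100 μM DTT at 37 °C for 30 min, then trypsin at 37 °C for 15 min. AMC fluorescence was read. IC50 is the mean±SD of ≥3 curves. The ratios are computed from these IC50s.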

[3] = molecular target: Histone deacetylase 1 (Homo sapiens) (UniProt Q13547); assay: Ratio of FK228 IC50 to compound IC50 for human HDAC1 using Ac-KGLGK(Ac)-MCA as substrate after 30 mins by fluorescence assay; outline: as §1
[4] = molecular target: Protein deacetylase HDAC6 (Mus musculus, UniProt Q9Z2V5); assay: Inhibition of mouse HDAC6 using Ac-KGLGK(Ac)-MCA as substrate after 30 mins by fluorescence assay
[5] = tested on: PC-3; assay: Growth inhibition of human PC3 cells by sulforhodamine B colorimetric method; format: functional
Outline: (§2)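 Tested in a human cancer cell line panel. Five concentrations were used per compound, spanning either 10^-10–10^-6 M or 10^-8–10^-4 M. Growth was read by sulforhodamine B colorimetry.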

[6] = tested on: DU-145; assay: Growth inhibition of human DU145 cells by sulforhodamine B colorimetric method; format: functional; outline: as §2
[7] = tested on: MKN-45; assay: Growth inhibition of human MKN45 cells by sulforhodamine B colorimetric method; format: functional; outline: as §2
[8] = tested on: MKN-74; assay: Growth inhibition of human MKN74 cells by sulforhodamine B colorimetric method; format: functional; outline: as §2
[9] = tested on: MKN-28; assay: Growth inhibition of human MKN28 cells by sulforhodamine B colorimetric method; format: functional; outline: as §2
[10] = tested on: MKN-7; assay: Growth inhibition of human MKN7 cells by sulforhodamine B colorimetric method; format: functional; outline: as §2
[11] = tested on: St-4; assay: Growth inhibition of human St-4 cells by sulforhodamine B colorimetric method; format: functional; outline: as §2
[12] = Growth inhibition of human MKN1 cells by sulforhodamine B colorimetric method; format: functional; conditions: MKN-1; outline: as §2
[13] = Growth inhibition of human RXF631L cells by sulforhodamine B colorimetric method; format: functional; conditions: RXF 631; outline: as §2
[14] = tested on: ACHN; assay: Growth inhibition of human ACHN cells by sulforhodamine B colorimetric method; format: functional; outline: as §2
[15] = tested on: SK-OV-3; assay: Growth inhibition of human SKOV3 cells by sulforhodamine B colorimetric method; format: functional; outline: as §2
[16] = tested on: OVCAR-5; assay: Growth inhibition of human OVCAR5 cells by sulforhodamine B colorimetric method; format: functional; outline: as §2
[17] = tested on: OVCAR-8; assay: Growth inhibition of human OVCAR8 cells by sulforhodamine B colorimetric method; format: functional; outline: as §2
[18] = tested on: OVCAR-4; assay: Growth inhibition of human OVCAR4 cells by sulforhodamine B colorimetric method; format: functional; outline: as §2
[19] = tested on: LOX IMVI; assay: Growth inhibition of human LOXIMVI cells by sulforhodamine B colorimetric method; format: functional; outline: as §2
[20] = tested on: OVCAR-3; assay: Growth inhibition of human OVCAR3 cells by sulforhodamine B colorimetric method; format: functional; outline: as §2
[21] = tested on: DMS-273; assay: Growth inhibition of human DMS273 cells by sulforhodamine B colorimetric method; format: functional; outline: as §2
[22] = tested on: DMS-114; assay: Growth inhibition of human DMS114 cells by sulforhodamine B colorimetric method; format: functional; outline: as §2
[23] = tested on: NCI-H460; assay: Growth inhibition of human NCI-H460 cells by sulforhodamine B colorimetric method; format: functional; outline: as §2
[24] = tested on: A549; assay: Growth inhibition of human A549 cells by sulforhodamine B colorimetric method; format: functional; outline: as §2
[25] = tested on: NCI-H522; assay: Growth inhibition of human NCI-H522 cells by sulforhodamine B colorimetric method; format: functional; outline: as §2
[26] = tested on: NCI-H23; assay: Growth inhibition of human NCI-H23 cells by sulforhodamine B colorimetric method; format: functional; outline: as §2
[27] = tested on: NCI-H226; assay: Growth inhibition of human NCI-H226 cells by sulforhodamine B colorimetric method; format: functional; outline: as §2
[28] = tested on: HCT-116; assay: Growth inhibition of human HCT116 cells by sulforhodamine B colorimetric method; format: functional; outline: as §2
[29] = tested on: HT-29; assay: Growth inhibition of human HT-29 cells by sulforhodamine B colorimetric method; format: functional; outline: as §2
[30] = tested on: HCT-15; assay: Growth inhibition of human HCT15 cells by sulforhodamine B colorimetric method; format: functional; outline: as §2
[31] = Growth inhibition of human HCC2998 cells by sulforhodamine B colorimetric method; format: functional; conditions: HCC 2998; outline: as §2
[32] = tested on: KM12; assay: Growth inhibition of human KM12 cells by sulforhodamine B colorimetric method; format: functional; outline: as §2
[33] = tested on: SNB-78; assay: Growth inhibition of human SNB78 cells by sulforhodamine B colorimetric method; format: functional; outline: as §2
[34] = tested on: SNB-75; assay: Growth inhibition of human SNB75 cells by sulforhodamine B colorimetric method; format: functional; outline: as §2
[35] = tested on: SF-539; assay: Growth inhibition of human SF539 cells by sulforhodamine B colorimetric method; format: functional; outline: as §2
[36] = tested on: SF-295; assay: Growth inhibition of human SF295 cells by sulforhodamine B colorimetric method; format: functional; outline: as §2
[37] = tested on: U-251; assay: Growth inhibition of human U251 cells by sulforhodamine B colorimetric method; format: functional; outline: as §2
[38] = tested on: SF-268; assay: Growth inhibition of human SF268 cells by sulforhodamine B colorimetric method; format: functional; outline: as §2
[39] = tested on: MDA-MB-231; assay: Growth inhibition of human MDA-MB-231 cells by sulforhodamine B colorimetric method; format: functional; outline: as §2
[40] = tested on: MCF7; assay: Growth inhibition of human MCF7 cells by sulforhodamine B colorimetric method; format: functional; outline: as §2
[41] = Growth inhibition of human HBC5 cells by sulforhodamine B colorimetric method; format: functional; outline: as §2
[42] = Growth inhibition of human BSY1 cells by sulforhodamine B colorimetric method; format: functional; conditions: BSY-1; outline: as §2
[43] = Growth inhibition of human HBC4 cells by sulforhodamine B colorimetric method; format: functional; outline: as §2

Histone deacetylase 1 (Homo sapiens), sequence (Q13547 whole entry): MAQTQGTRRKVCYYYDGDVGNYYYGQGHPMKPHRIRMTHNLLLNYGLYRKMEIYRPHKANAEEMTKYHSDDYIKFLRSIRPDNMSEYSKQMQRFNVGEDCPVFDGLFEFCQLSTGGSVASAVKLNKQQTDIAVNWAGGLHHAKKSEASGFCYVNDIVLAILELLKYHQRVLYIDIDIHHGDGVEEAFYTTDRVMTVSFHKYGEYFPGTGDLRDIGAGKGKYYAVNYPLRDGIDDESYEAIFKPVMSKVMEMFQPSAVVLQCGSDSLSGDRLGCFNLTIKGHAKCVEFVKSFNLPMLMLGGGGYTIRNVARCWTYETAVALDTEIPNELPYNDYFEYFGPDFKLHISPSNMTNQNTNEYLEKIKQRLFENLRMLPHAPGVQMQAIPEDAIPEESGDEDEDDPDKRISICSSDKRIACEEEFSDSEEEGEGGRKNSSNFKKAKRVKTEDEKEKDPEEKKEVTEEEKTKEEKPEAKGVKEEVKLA
Protein deacetylase HDAC6, sequence (Q9Z2V5 whole entry): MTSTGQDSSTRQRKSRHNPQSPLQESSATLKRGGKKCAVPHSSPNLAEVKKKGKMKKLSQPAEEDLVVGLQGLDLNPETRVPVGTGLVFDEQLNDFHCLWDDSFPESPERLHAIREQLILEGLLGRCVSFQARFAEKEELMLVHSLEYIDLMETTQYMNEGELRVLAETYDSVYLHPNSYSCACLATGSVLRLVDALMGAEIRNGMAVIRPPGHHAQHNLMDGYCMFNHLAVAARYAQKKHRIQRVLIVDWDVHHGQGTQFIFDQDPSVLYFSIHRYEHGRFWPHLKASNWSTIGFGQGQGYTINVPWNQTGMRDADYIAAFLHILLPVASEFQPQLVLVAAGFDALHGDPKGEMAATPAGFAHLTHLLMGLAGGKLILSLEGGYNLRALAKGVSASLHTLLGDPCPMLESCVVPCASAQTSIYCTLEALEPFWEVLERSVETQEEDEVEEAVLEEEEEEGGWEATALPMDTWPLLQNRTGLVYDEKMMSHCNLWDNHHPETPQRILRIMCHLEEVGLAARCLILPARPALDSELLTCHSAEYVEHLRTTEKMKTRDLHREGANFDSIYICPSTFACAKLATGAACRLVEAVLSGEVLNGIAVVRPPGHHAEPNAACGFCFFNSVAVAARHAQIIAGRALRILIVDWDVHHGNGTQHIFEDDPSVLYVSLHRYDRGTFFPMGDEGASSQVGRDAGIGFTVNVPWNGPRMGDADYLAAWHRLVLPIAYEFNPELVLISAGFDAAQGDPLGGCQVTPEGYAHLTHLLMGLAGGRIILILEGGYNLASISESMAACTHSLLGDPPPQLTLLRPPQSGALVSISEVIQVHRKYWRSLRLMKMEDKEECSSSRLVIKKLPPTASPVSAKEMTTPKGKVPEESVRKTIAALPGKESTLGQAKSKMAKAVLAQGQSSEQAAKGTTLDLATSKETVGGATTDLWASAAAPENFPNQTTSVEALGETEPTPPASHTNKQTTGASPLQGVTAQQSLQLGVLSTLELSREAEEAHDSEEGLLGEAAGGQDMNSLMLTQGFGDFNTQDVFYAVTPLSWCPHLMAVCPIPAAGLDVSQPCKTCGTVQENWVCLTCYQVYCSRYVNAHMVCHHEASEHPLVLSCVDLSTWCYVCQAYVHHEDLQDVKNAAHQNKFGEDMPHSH

CCC(C)[C@H]1NC(=O)[C@H]2CSSCC/C=C/[C@H](CC(=O)N[C@H](C)C(=O)N2)OC(=O)C[C@@H]1O (stereo partly drawn) [spiruchostatin B]
IC50 [1]: 2.2 nM

CC(C)[C@H]1NC(=O)[C@H]2CSSCC/C=C/[C@H](CC(=O)N[C@H](C(C)C)C(=O)N2)OC(=O)C[C@@H]1O [spiruchostatin D]
Ratio IC50 [2]: 320 | Ratio IC50 [3]: 3 | IC50 [4]: 240 nM | GI50 [5]: 8.7 nM | GI50 [6]: 4 nM | GI50 [7]: 9.6 nM | GI50 [8]: 2.9 nM | GI50 [9]: 9.5 nM | GI50 [10]: 5.8 nM | GI50 [11]: 16 nM | GI50 [12]: 2 nM | GI50 [13]: 5.9 nM | GI50 [14]: 21 nM | GI50 [15]: 2.3 nM | GI50 [16]: 1.2 nM | GI50 [17]: 2.7 nM | GI50 [18]: 4.7 nM | GI50 [19]: 1.8 nM | GI50 [20]: 2.2 nM | GI50 [21]: 5.1 nM | GI50 [22]: 3.6 nM | GI50 [23]: 2.8 nM | GI50 [24]: 0.97 nM | GI50 [25]: 0.39 nM | GI50 [26]: 2.5 nM | GI50 [27]: 4 nM | GI50 [28]: 1.3 nM | GI50 [29]: 2.2 nM | GI50 [30]: 210 nM | GI50 [31]: 1.5 nM | GI50 [32]: 2.6 nM | GI50 [33]: 41 nM | GI50 [34]: 1.9 nM | GI50 [35]: 0.58 nM | GI50 [36]: 5.1 nM | GI50 [37]: 2.7 nM | GI50 [38]: 3.5 nM | GI50 [39]: 1.7 nM | GI50 [40]: 2.9 nM | GI50 [41]: 18 nM | GI50 [42]: 5.2 nM | GI50 [43]: 4.1 nM
